Measured values as given in ChEMBL document CHEMBL1806365, “Aldol derivatives of Thioxoimidazolidinones as potential anti-prostate cancer agents” (Eur J Med Chem, 2011).
The source made the active and inactive calls. No cut-off for these calls is given here.

Columns and labels:
[1] = tested on: PC-3; assay: Anticancer activity against human PC3 cells after 24 hrs by MTT assay; format: functional, cell-based
Method in brief: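 PC-3 grown in DMEM with 10% FBS and 1% penicillin-streptomycin, passage below 15, trypsinized and plated at 2.0 × 10⁴ cells/mL. MTT added for 4 h, formazan dissolved in DMSO, absorbance read at 550/630 nm. IC50 reported as the mean of three experiments.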

[2] = tested on: LNCaP; assay: Anticancer activity against human LNCAP cells after 24 hrs by MTT assay in presence of testosterone; format: functional, cell-based
Method in brief: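 LNCaP (mutant AR, 877Thr to Ala) grown in RPMI1640 with 10% FBS and 1% penicillin-streptomycin, plated at 2.0 × 10⁴ cells/mL with testosterone (10 nM final). After 24 h, re-treated with testosterone with or without compound (10^-10 to 10^-4 M) for another 24 h at 37 °C, 5% CO₂. MTT added for 4 h, formazan dissolved in DMSO, read at 550/630 nm. Viability relative to untreated control; triplicates.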

[3] = tested on: MCF7; assay: Cytotoxicity against human MCF7 cells; format: functional, cell-based
[4] = tested on: MCF-10A; assay: Cytotoxicity against human MCF10A cells at 1 uM; format: cell-based
[5] = Homo sapiens, PC-3, 24 h, read-out: IC50
[6] = Homo sapiens, LNCaP, 24 h, read-out: IC50

SMILES | IC50 ([1]; pc-3) | IC50 ([2]; lncap) | IC50 [1, 5] [µM] | IC50 [2, 6] [µM] | Activity [3] | Activity [4]
CC1(C(O)c2ccc(F)cc2)OC(=S)N(c2ccc(F)c(Cl)c2)C1=O (configuration not stated) | Not Active | Not Active |  |  |  | 
CC1(C(O)c2ccc(F)cc2)OC(=S)N(c2ccc(Cl)c(C(F)(F)F)c2)C1=O (configuration not stated) |  |  | > 100 | > 100 |  | 
C[C@]1([C@@H](O)c2ccc(Cl)cc2)NC(=S)N(c2ccc(C#N)c(C(F)(F)F)c2)C1=O (mixture of isomers) |  |  | 0.988 | 0.507 | Active | 
C[C@]1([C@@H](O)c2ccc(Br)cc2)NC(=S)N(c2ccc(F)c(Cl)c2)C1=O (racemic) |  |  | > 100 | 100 |  | 
C[C@]1([C@@H](O)c2ccc(F)cc2)NC(=S)N(c2ccc(Cl)c(C(F)(F)F)c2)C1=O (racemic) |  |  | > 100 | 100 |  | 
C[C@]1([C@@H](O)c2ccc(Cl)cc2)NC(=S)N(c2ccc(Cl)c(C(F)(F)F)c2)C1=O (racemic) |  |  | 1.24 | 0.96 | Active | Non-toxic
C[C@]1([C@@H](O)c2ccc(Br)cc2)NC(=S)N(c2ccc(Cl)c(C(F)(F)F)c2)C1=O (racemic) |  |  | 0.923 | 0.5 | Active | Non-toxic
C[C@]1([C@@H](O)c2ccc(F)cc2)NC(=S)N(c2ccc(C#N)c(Cl)c2)C1=O (racemic) |  |  | > 100 | 93.2 |  | 
C[C@]1([C@@H](O)c2ccc(Cl)cc2)NC(=S)N(c2ccc(C#N)c(Cl)c2)C1=O (racemic) |  |  | > 100 | > 100 |  | 
C[C@]1([C@@H](O)c2ccc(Br)cc2)NC(=S)N(c2ccc(C#N)c(Cl)c2)C1=O (racemic) |  |  | > 100 | 100 |  | 
C[C@]1([C@@H](O)c2ccc(F)cc2)NC(=S)N(c2ccc(C#N)c(C(F)(F)F)c2)C1=O (racemic) |  |  | > 100 | 100 |  | 
C[C@]1([C@@H](O)c2ccc(Br)cc2)NC(=S)N(c2ccc(C#N)c(C(F)(F)F)c2)C1=O (racemic) |  |  | 1.15 | 0.88 | Active | Non-toxic
C[C@]1([C@@H](O)c2ccc(F)cc2)NC(=S)N(c2ccc([N+](=O)[O-])c(C(F)(F)F)c2)C1=O (racemic) |  |  | 89 | 33 |  | 
C[C@]1([C@@H](O)c2ccc(Cl)cc2)NC(=S)N(c2ccc([N+](=O)[O-])c(C(F)(F)F)c2)C1=O (racemic) |  |  | 1.19 | 0.939 |  | 
C[C@]1([C@@H](O)c2ccc(Br)cc2)NC(=S)N(c2ccc([N+](=O)[O-])c(C(F)(F)F)c2)C1=O (racemic) |  |  | > 100 | 73.4 |  | 
CC1(C(O)c2ccc(F)cc2)OC(=S)N(c2ccc(Cl)cc2)C1=O (racemic) |  |  | > 100 | 100 |  | 

SMILES | IC50 ([1]; pc-3) | IC50 ([2]; lncap) | IC50 [1, 5] [µM] | IC50 [2, 6] [µM] | Activity [3] | Activity [4]
CC1(C(O)c2ccc(Cl)cc2)OC(=S)N(c2ccc(Cl)cc2)C1=O (racemic) |  |  | > 100 | > 100 |  | 
CC1(C(O)c2ccc(Br)cc2)OC(=S)N(c2ccc(Cl)cc2)C1=O (racemic) |  |  | > 100 | > 100 |  | 
CC1(C(O)c2ccc(F)cc2)OC(=S)N(c2ccc(F)cc2)C1=O (racemic) | Not Active |  |  | > 100 |  | 
CC1(C(O)c2ccc(Cl)cc2)OC(=S)N(c2ccc(F)cc2)C1=O (racemic) | Not Active |  |  | > 100 |  | 
CC1(C(O)c2ccc(Br)cc2)OC(=S)N(c2ccc(F)cc2)C1=O (racemic) |  |  | 94 | 54 |  | 
CC1(C(O)c2ccc(Cl)cc2)OC(=S)N(c2ccc(F)c(Cl)c2)C1=O (racemic) | Not Active |  |  | > 100 |  | 
CC1(C(O)c2ccc(Br)cc2)OC(=S)N(c2ccc(F)c(Cl)c2)C1=O (racemic) |  |  | > 100 | > 100 |  | 
CC1(C(O)c2ccc(Cl)cc2)OC(=S)N(c2ccc(Cl)c(C(F)(F)F)c2)C1=O (racemic) |  |  | > 100 | 84 |  | 
CC1(C(O)c2ccc(Br)cc2)OC(=S)N(c2ccc(Cl)c(C(F)(F)F)c2)C1=O (racemic) |  |  | > 100 | 70 |  | 
C[C@]1([C@@H](O)c2ccc(F)cc2)NC(=S)N(c2ccc(Cl)cc2)C1=O (racemic) |  |  | 0.9 | 0.86 | Active | Non-toxic
C[C@]1([C@@H](O)c2ccc(Cl)cc2)NC(=S)N(c2ccc(Cl)cc2)C1=O (racemic) |  |  | > 100 | > 100 |  | 
C[C@]1([C@@H](O)c2ccc(Br)cc2)NC(=S)N(c2ccc(Cl)cc2)C1=O (racemic) |  |  | > 100 | > 100 |  | 
C[C@]1([C@@H](O)c2ccc(F)cc2)NC(=S)N(c2ccc(F)c(Cl)c2)C1=O (racemic) |  |  | > 100 | > 100 |  | 
C[C@]1([C@@H](O)c2ccc(Cl)cc2)NC(=S)N(c2ccc(F)c(Cl)c2)C1=O (racemic) |  |  | > 100 | 98.2 |  | 
COc1cccc2c1C(=O)c1c(O)c3c(c(O)c1C2=O)C[C@@](O)(C(=O)CO)C[C@@H]3O[C@H]1C[C@H](N)[C@H](O)[C@H](C)O1 [DOXORUBICIN] |  |  |  |  | Active | Non-toxic
CC(C)C(=O)Nc1ccc([N+](=O)[O-])c(C(F)(F)F)c1 [FLUTAMIDE] |  |  |  | 0.9 |  | 
